pIC50: −log10 of the molar value. The source made the active and inactive calls. The calls are words filed in the database; no cut-off is given here.
Assays:
[1] = target: Protease (Human immunodeficiency virus 1) (UniProt Q9YQ12); experiment: Inhibition of HIV1 protease at 100 ug/mL
Outline: (§1)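 Commercial HIV protease assay kit, with inhibition calculated by a previously reported method. Compounds were screened at 100 µg/mL. IC50 was taken from concentration-dependent inhibition. Acetyl pepstatin served as positive control.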

Protease = Protease (Human immunodeficiency virus 1, UniProt Q9YQ12); experiment: Inhibition of HIV1 protease; outline: as §1
[2] = tested on: Human immunodeficiency virus 1; experiment: Antiviral activity against HIV1 in human MT4 cells assessed as inhibition of viral-induced cytopathic effect at 500 ug/mL; format: functional, organism-based
[3] = tested on: Human immunodeficiency virus 1; experiment: Antiviral activity against HIV1 in human MT4 cells assessed as inhibition of viral-induced cytopathic effect at 250 ug/mL; format: functional, organism-based

Chain of Protease (Human immunodeficiency virus 1) (Q9YQ12 as listed by the source): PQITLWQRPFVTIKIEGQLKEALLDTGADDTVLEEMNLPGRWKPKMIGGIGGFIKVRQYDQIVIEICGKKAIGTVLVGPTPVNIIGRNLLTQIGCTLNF
Chain of Protease (Q9YQ12 whole entry): as the sequence (Q9YQ12 as listed by the source) above

Compound	inhibition [1]	further results
CC1=C2[C@H]3OC(=O)[C@@H](C)[C@@H]3CC[C@](C)(O)[C@@H]2[C@H]2[C@H]3C[C@]4(C)O[C@@]5(C)CC[C@H]6[C@H](C)C(=O)O[C@@H]6[C@@]4([C@@H]35)[C@@H]12	22%	
CC1=C2[C@H]3OC(=O)[C@@H](C)[C@@H]3CC[C@](C)(O)[C@@H]2[C@H]2[C@H]3C(=O)[C@H](C)[C@]4([C@@H]3[C@@](C)(O)CC[C@H]3[C@H](C)C(=O)O[C@@H]34)[C@@H]12 [CARUIFOLIN B]	22%	pIC50 (Protease): 3.53; Activity [2]: Active
C=C1[C@@H](O)[C@@H]2[C@H]3[C@H](C(C)=C4[C@H]5OC(=O)[C@@H](C)[C@@H]5CC[C@](C)(O)[C@@H]43)[C@@]13[C@@H]2[C@@](C)(O)CC[C@H]1[C@H](C)C(=O)O[C@@H]13	22%	
CC1=C2[C@H]3OC(=O)[C@@H](C)[C@@H]3CC[C@](C)(O)[C@@H]2[C@H]2[C@@H]3[C@@H]4[C@]5([C@H]6OC(=O)[C@@H](C)[C@@H]6CC[C@]4(C)O[C@@]5(C)[C@H]3O)[C@@H]12	22%	
C[C@@H]1C(=O)O[C@@H]2C3=C([C@H]4C(=O)[C@]3(C)[C@@H]3[C@H](O)C5=C([C@H]6OC(=O)[C@@H](C)[C@@H]6CC[C@]5(C)O)[C@@]43C)[C@@](C)(O)CC[C@@H]12	22%	
CC1=C[C@H]2[C@H]3[C@H](C(C)=C4[C@H]5OC(=O)[C@@H](C)[C@@H]5CC[C@](C)(O)[C@@H]43)[C@@]13[C@@H]2[C@@](C)(O)CC[C@H]1[C@H](C)C(=O)O[C@@H]13	22%	Activity [3]: Active
CC1=C2[C@H]3OC(=O)[C@H](C)[C@@H]3CC[C@@](C)(O)[C@@H]2[C@H]2[C@H]3C[C@]4(C)O[C@@]5(C)CC[C@H]6[C@H](C)C(=O)O[C@@H]6[C@@]4([C@@H]35)[C@@H]12	22%	
C/C1=C/[C@H]2OC(=O)[C@H](C)[C@H]2CC[C@]2(C)O[C@H]1C[C@H]2O	22%	

Reference: ChEMBL document CHEMBL1155640, “Guaiane dimers and germacranolide from Artemisia caruifolia” (J Nat Prod, 2000)
